DNMT1 block – human DNMT1 methyltransferase inhibitors, primary screen, biochemical, molecular beacon, fluorescence, HinP1I cleavage, uHTS. AID 588458, 2011. 0.83% of 360,000 active. inhibition (reported as % activation of signal), % at 10 µM. DNA (cytosine-5)-methyltransferase 1 (Homo sapiens), P26358; in the data active = inhibition above about 50%
CFTR F508del cor – F508del CFTR correction, initial screen, CFBE line, single point | CFBE cells, YFP halide quenching; stimulated with forskolin plus potentiator P3; % fluorescence drop versus neutral controls | activity (quench increase), % at 7.58 µM | 0.36% of 350,000 active | AID 720511, 2013;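 active = mean added fluorescence quench of at least 8% versus neutral control, with both replicates also reaching 8%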;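 note: cells transiently co-express mutant CFTR-F508del with the halide-sensitive YFP; corrector assay measuring rescue of mutant channel to the surface after 24 h compound exposure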
SUMO1-SIM PPI – modulators of SUMO1 protein-protein interactions, primary screen, biochemical, uHTS; Small ubiquitin-related modifier 1 (Homo sapiens), P63165; SUMO1 binding to a labelled peptide, TR-FRET, 1 h; inhibition, % at 20 µM; 0.33% of 360,000 active; AID 602429, 2012; in the data active = inhibition above about 37%
LMPTP inh – LMPTP phosphatase inhibitors, primary screen, biochemical, fluorescence intensity, uHTS | recombinant LMPTP-A, OMFP fluorogenic substrate | inhibition, % at 20 µM | 0.22% of 360,000 active | AID 651560, 2012;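 active = compounds that cut the enzyme signal by at least half of the control window in the single-dose screen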;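 note: plate controls were DMSO wells with enzyme plus substrate for no effect and substrate without enzyme for full effect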
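Material: LMPTP-A; amount: 0.625 nM enzyme; doses: single 20 µM dose; times: reaction 50 min, room temperature, dark; technique: fluorescence intensity of OMFP turnover product; benchmarks: no-enzyme and uninhibited controls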
STEP block – STEP phosphatase inhibitors, primary screen, biochemical, fluorescence intensity, uHTS; Tyrosine-protein phosphatase non-receptor type 5 (Homo sapiens), P54829; recombinant STEP, OMFP fluorogenic substrate; inhibition, % at 20 µM; 0.25% of 360,000 active;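 active = inhibition at 20 µM, scaled per plate between control wells, above about 37%, limit read from the data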;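 note: 0% = DMSO with enzyme and substrate and 100% = substrate only without enzyme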
Target sequence (P54829 whole entry, looked up): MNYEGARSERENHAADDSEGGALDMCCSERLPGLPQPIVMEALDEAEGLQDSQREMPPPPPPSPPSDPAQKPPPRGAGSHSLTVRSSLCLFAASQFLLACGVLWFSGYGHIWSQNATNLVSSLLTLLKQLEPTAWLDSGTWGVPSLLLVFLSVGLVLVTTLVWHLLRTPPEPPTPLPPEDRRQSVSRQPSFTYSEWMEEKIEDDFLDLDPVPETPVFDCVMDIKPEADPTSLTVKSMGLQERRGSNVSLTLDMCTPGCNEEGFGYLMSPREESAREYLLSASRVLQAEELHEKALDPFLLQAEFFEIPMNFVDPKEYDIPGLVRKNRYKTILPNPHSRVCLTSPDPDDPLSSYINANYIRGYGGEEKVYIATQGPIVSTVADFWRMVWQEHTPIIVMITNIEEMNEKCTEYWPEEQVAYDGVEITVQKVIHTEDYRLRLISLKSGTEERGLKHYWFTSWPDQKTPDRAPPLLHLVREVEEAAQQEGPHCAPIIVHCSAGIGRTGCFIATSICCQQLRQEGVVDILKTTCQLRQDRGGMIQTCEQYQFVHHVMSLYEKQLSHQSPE
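Assay system: isolated STEP enzyme. Buffer or medium: pH 6.0 Bis-Tris with DTT and Tween 20. Also added: fluorogenic phosphatase substrate OMFP at 25 µM final. Dosing: 20 µM, 1% DMSO. Timing: 20 min reaction, room temperature, in the dark. Measured by: fluorescence intensity, excitation 480 nm, emission 540 nm. Evaluation: normalized % inhibition.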
Scp-1 inhibitor – Scp-1 phosphatase inhibitors, primary screen, biochemical, colorimetric, uHTS. Recombinant Scp1, phosphopeptide, malachite green phosphate absorbance. 0.88% of 340,000 active. inhibition, % at 20 µM;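 active = inhibition above about 50% at 20 µM, limit read from the data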;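 note: plate controls were DMSO wells with enzyme for no effect and wells lacking enzyme for full effect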
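Test system: SCP-1 phosphatase catalytic domain, residues 76-261 | Compound dosing: One concentration, 20 µM, with 1.0% DMSO | Schedule: 45 min room-temperature reaction, 5 min colour, 30 min stabiliser | Detection: Absorbance at 630 nm | Read-out basis: % inhibition of SCP-1 phosphate liberation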
Scp-1 conf – Scp-1 phosphatase inhibitors, retest, confirmation, biochemical, colorimetric, single concentration; shares compounds with Scp-1 inhibitor; recombinant SCP-1 catalytic domain, phosphate release, malachite green absorbance; inhibition, % at 20 µM; 61% of 2,500 active;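 note: plate controls were DMSO with enzyme for no effect and buffer wells lacking enzyme for full effect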
Scp-1 MG ctr – colorimetric readout interference by compounds, confirmation, artefact control for Scp-1 inhibitor project, biochemical, single concentration. shares compounds with Scp-1 inhibitor. Colorimetric interference counterscreen, malachite green absorbance 630 nm. apparent inhibition (interference), % at 20 µM. 2,500 tested, under 10 active. AID 540313, 2011;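 note: compounds added after enzyme reaction finished so only phosphate colour detection is probed; plate controls were DMSO wells with completed Scp-1 reaction for no effect and substrate wells lacking enzyme for full effect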
Scp1 DSF – Scp-1 binding by thermal shift, confirmation, orthogonal assay for Scp-1 inhibitor project, biophysical, differential scanning fluorimetry; shares compounds with Scp-1 inhibitor; Recombinant SCP1, Sypro Orange thermal shift Tm; thermal shift relative to vanadate control, % at 40 µM; 25% of 1,500 active; AID 540329, 2011;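 active = substances whose mean melting-temperature shift, as a percentage of the reference inhibitor's shift, reaches about 5.3%, limit read from the data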;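 note: 0% = Tm of DMSO wells and 100% = Tm with sodium orthovanadate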
The depositor's hits bear a star; nt = no result given. Hits are enriched below; roughly 1.6% of the tested compounds scored in any of these assays.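 Rule for the calls, unless noted: active = inhibition of at least 30% at 20 µM; inactive = the rest.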

SMILES	DNMT1 block	CFTR F508del cor	SUMO1-SIM PPI	LMPTP inh	STEP block	Scp-1 inhibitor	Scp-1 conf	Scp-1 MG ctr	Scp1 DSF
O=C(NN=Cc1ccc([N+](=O)[O-])cc1)c1ccncc1	1	-4	-33	-1	-2	-5	nt	nt	nt
O=C(COC(=O)c1ccc(S(=O)(=O)N2CCCCC2)cc1)NCc1ccco1	14	0	3	-1	3	54*	73*	-6	3
O=C(O)CC/C(=C/c1cccc(NC(=O)c2ccccc2Cl)c1)c1nc2ccccc2s1	-22	0	-5	1	-2	-1	nt	nt	nt
CCOC(=O)/C=C1\CN(Cc2cc(OC)c(OC)c(OC)c2)S(=O)(=O)c2ccc(C(F)(F)F)cc21	9	2	0	3	0	88*	57*	-24	0
CCOC(=O)c1ccc2c(c1)n(CC)c(/C=C/Nc1ccccc1)[n+]2CC	5	nt	-3	-1	-3	62*	-10	-11	nt
Cc1c(CCC(=O)O)c(=O)oc2c(C)c3occ(-c4ccc(Br)cc4)c3cc12	12	-2	52*	90*	22	67*	66*	-28	-6
Oc1ccccc1C=NNC(=S)Nc1ccc(F)cc1	-15	8	-6	2	-6	-10	nt	nt	nt
C[C@@H]1CN([C@@H](C)CO)C(=O)c2cc(NC(=O)Cc3ccccc3)ccc2O[C@@H]1CN(C)Cc1ccc(C(=O)O)cc1	nt	1	nt	nt	nt	nt	nt	nt	nt
CCCN1[C@@H]2Cn3c(ccc(C4=CCCC4)c3=O)[C@H]1[C@@H](C(=O)N(C)C)[C@@H]2CO	nt	0	nt	nt	nt	nt	nt	nt	nt
O=C(Nc1nc2ccccc2s1)C1CCN(S(=O)(=O)c2cc([N+](=O)[O-])ccc2Cl)CC1	28	0	-11	7	7	68*	64*	-9	11*
COc1ccc(CN(C)C[C@H]2OCCCC[C@@H](C)Oc3ccc(NC(=O)Cc4ccccc4)cc3C(=O)N([C@H](C)CO)C[C@@H]2C)cc1	nt	-1	nt	nt	nt	nt	nt	nt	nt
COc1ccc(/C=C/C(=O)Oc2cccc(/C=N/NC(=O)c3cccc(F)c3)c2)cc1	4	nt	1	5	0	87*	37*	-11	-12
COc1ccc(S(=O)(=O)NCCC(=O)NC2CCCCC2C)cc1[N+](=O)[O-] (stereo not drawn)	28	4	-10	8	9	56*	46*	-14	5.3*
CC(C)NC(=O)N(C)C[C@@H]1Oc2ccc(NC(=O)c3ccncc3)cc2C(=O)N([C@H](C)CO)C[C@H]1C	nt	-1	nt	nt	nt	nt	nt	nt	nt
Cn1ncc(C#N)c1/N=C/N(Cc1ccccc1)Cc1ccccc1	-2	nt	2	2	1	73*	-20	-17	nt
O=C(OC1CCOC1=O)c1ccc(Cl)c(S(=O)(=O)N2CCOCC2)c1 (stereo not drawn)	25	3	10	5	15	53*	27	-19	nt
O=C(O)Cc1sc(N/N=C\c2ccccc2)nc1-c1ccccc1	90*	nt	5	2	-1	54*	75*	-8	18*
Cc1ccc(-c2csc(C3=C(O)CN(NC(=O)c4ccco4)C3=N)n2)cc1	21	-3	5	41	12	51*	35*	-2	-12
O=C(C[C@@H]1C[C@H]2c3cc(NC(=O)NC4CCCCC4)ccc3O[C@H]2[C@@H](CO)O1)NCc1ccncc1	nt	-2	nt	nt	nt	nt	nt	nt	nt
Fc1ccc(Sc2ccccc2CNC2=NCCN2)cc1	4	2	4	0	-5	52*	84*	-14	-4
CCOc1ccc(C(=O)N/N=C/c2cc(Cl)ccc2[N+](=O)[O-])cc1	15	nt	-11	24	38	103*	48*	-17	2
O=C(O)Cc1ccc(NC(=O)c2ccc3c(c2)C(=O)N(Cc2ccco2)C3=O)cc1	38	-1	-10	3	16	69*	58*	-16	6.8*
O=C(Nc1cccnc1Cl)c1ccc(=O)oc1	35	2	-4	0	1	53*	43*	-4	6.5*
O=C(O)c1ccc2c(c1)S(=O)(=O)c1ccccc1C2=O	3	nt	-29	-2	-4	8	nt	nt	nt
c1cc(N2CCOCC2)ccc1-c1ccc2nncn2c1	8	3	-38	-1	2	nt	nt	nt	nt
O=C(COC(=O)CCC1CCCC1)Nc1ccccc1Br	3	-5	5	2	4	-4	nt	nt	nt
C[C@@H](NC(=O)C[C@@H]1C[C@@H]2c3cc(NC(=O)Nc4ccccc4F)ccc3O[C@@H]2[C@@H](CO)O1)c1ccccc1	nt	1	nt	nt	nt	nt	nt	nt	nt
COc1cc(/C=N/N=C2/NC(=O)C(CC(=O)O)S2)ccc1OCc1ccc(Cl)cc1 (stereo not drawn)	-2	nt	-3	-1	-1	59*	70*	-5	-8
